Records with an inconclusive call do not appear. Active and inactive are the calls of the source.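 The calls were made as follows: active = viability below 80% at one or more tested concentrations; inconclusive = replicate runs disagree on the 80% viability cutoff; inactive = viability above 80% at every tested concentration.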
Key:
[1] = viability loss in Vero E6 cells – cell-based, set 2, cytotoxicity control for PfM1AAP inhibitor project, dose response (AID 602228); conditions: Vero E6 viability, CellTiter-Glo luminescence, 72 h; at 50 µM (top of the series)
How it was run: (§1)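 Material – Vero E6 cell line · Compound – 10 concentrations, 2-fold dilution steps · Schedule – 72 h treatment at 37 °C · Technique – CellTiter-Glo ATP luminescence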

[2] = tested on: Vero E6 viability, CellTiter-Glo luminescence, 72 h; test: as above
How it was run: as §1

SMILES	viability [1]	CC50 [2]
CC[C@H](C)[C@H](NS(=O)(=O)c1ccc(Br)s1)C(=O)NCc1ccc2c(c1)OCO2	95.3% (inactive)	–
O=C(NCc1ccc(F)cc1)C1CCN(S(=O)(=O)c2ccc(Br)s2)CC1	–	39.6 µM
O=C(NCc1ccc(Cl)cc1)C1CCN(S(=O)(=O)c2ccc(Br)s2)CC1	–	17.7 µM
O=C(NCc1ccccc1)C1CCN(S(=O)(=O)c2ccc(Br)s2)CC1	–	47.4 µM
O=C(NCc1ccc2c(c1)OCO2)C1CCN(S(=O)(=O)c2ccc(Br)s2)CC1	89.3% (inactive)	–
